This note sets out measurements from ChEMBL document CHEMBL5705890, “Antitumor activity of an allosteric inhibitor of centromere-associated protein-E” (Proc Natl Acad Sci U S A, 2010).

Each structure is given as a SMILES string.

What all share (assay type): functional
The subject of assay [1] is H4. Nature of the assay: Anticancer activity against human H4 cells assessed as cell growth inhibition measured after 72 hrs by DAPI staining based analysis. Put shortly: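 Cells seeded, DAPI-stained DNA content of fixed cells read by imaging 24 h after seeding (T0), and again after a further 72 h exposure to a range of drug concentrations (T72). T72 values were normalized to T0. Curve fits gave the concentration producing 50% growth inhibition relative to T0 and Ymax (GI50).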

In a further assay the test system is RKO. Nature of the assay: Anticancer activity against human RKO cells assessed as cell growth inhibition measured after 72 hrs by DAPI staining based analysis.
A further assay concerns SF-295. Nature of the assay: Anticancer activity against human SF-295 cells assessed as cell growth inhibition measured after 72 hrs by DAPI staining based analysis.
Assay [2] relates to H4. Nature of the assay: Anticancer activity against human H4 cells assessed as cell doubling measured for 72 hrs by DAPI staining based analysis.

Consider `CC(C)Oc1ccc(C(=O)N[C@H](CNC(=O)CN(C)C)Cc2ccc(-c3cn4cccc([C@H](C)O)c4n3)cc2)cc1Cl` [GSK-923295A], for which the GI50 in the assay with H4 [1] worked out at 31 nM; in the assay on RKO it was 53 nM; in the assay on SF-295, 35 nM. In addition, in the assay with H4 [2], the Activity came to 2.64.
